Laboratory results reported in ChEMBL document CHEMBL3612035, “Synthesis and biological evaluation of new curcumin analogues as antioxidant and antitumor agents: molecular modeling study” (Eur J Med Chem, 2015).

Assays:
[1] = Cytotoxicity against mouse EAC cells assessed as dead cells at 25 uM after 24 hrs by trypan blue dye exclusion method relative to control; assay type: functional, Ehrlich
How it was run: (§1)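 EAC cells came from ascitic fluid of female Swiss albino mice 7-8 days after inoculation and were washed in HEPES-buffered Hanks' salt solution. They were preincubated 24 h in RPMI 1640 with 10% fetal calf serum at 2 × 10⁵ cells/ml, 37 °C, 5% CO₂. Cells were then exposed to drug for 24 h, PBS-washed and counted by trypan blue exclusion. Survival = viable T/C × 100; triplicate mean.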

[2] = Cytotoxicity against mouse EAC cells assessed as dead cells at 100 uM after 24 hrs by trypan blue dye exclusion method relative to control; assay type: functional, Ehrlich; how it was run: as §1
[3] = Antitumor activity against mouse EAC cells allografted in Swiss albino mouse assessed as tumor growth inhibition at 75 mg/kg, po administered for 21 days measured 21 day post dose relative to control; assay type: functional; conditions: Ehrlich, 504 h, read-out: TGI
How it was run: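 EAC was kept by i.p. passage in female Swiss albino mice. Washed ascitic cells (5 × 10⁵ viable per 0.1 ml saline) were injected s.c. At 50–100 mm³, mice were split into groups of 10 and given compound 75 mg/kg orally in CMC for 21 consecutive days; controls got saline 5 ml/kg. Tumor size was read at day 0 and day 21. Inhibition was derived from ΔT/ΔC × 100.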

[4] = Cytotoxicity against mouse EAC cells assessed as dead cells at 50 uM after 24 hrs by trypan blue dye exclusion method relative to control; assay type: functional, Ehrlich; how it was run: as §1
[5] = Antioxidant activity assessed as inhibition of ABTS radical cation generation at 1 mg/ml by colorimetric method relative to control; assay type: physicochemical
How it was run: (§2)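 ABTS radical cation solution read at 734 nm. Test samples were added as a 1 mg/ml solution in MeOH/buffer (1:1 v/v); ascorbic acid (2 mM solution) and curcumin (1 mg/ml) were the standards. % inhibition = (Acontrol − Atest)/Acontrol × 100. Blank was solvent without ABTS.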

[6] = Antioxidant activity assessed as inhibition of ABTS radical cation generation at 2 mM by colorimetric method relative to control; assay type: physicochemical; conditions: 2000 µM; how it was run: as §2

In the case of `CCN1C/C(=C\c2ccc(OC)cc2)C2=NN(c3nc(-c4ccc(Cl)cc4)cs3)C(c3ccc(OC)cc3)C2C1` (stereo not given), the Activity [1] was 98.3%, the Activity [2] was 100% and the inhibition in vivo at 75 mg/kg [3] was 82%. The Activity [4] was 100% and the “inhibition (INH)” value [5] was 82.6%.
For `O=C1O[C@H]([C@@H](O)CO)C(O)=C1O` [ASCORBIC ACID], the “inhibition (INH)” value [6] was 88.34%.
For `CCN1C/C(=C\c2ccc(OC)cc2)C2=NN(C(N)=S)C(c3ccc(OC)cc3)C2C1` (stereo not given), the Activity [1] was 31.7%, the Activity [2] was 99% and the inhibition in vivo at 75 mg/kg [3] was 77%. For the same molecule, the Activity [4] was 66.5% and the “inhibition (INH)” value [5] was 88.17%.
Work on `COc1ccc(/C=C2\CN(C)CC3C2=NN(c2nc(-c4ccc(Cl)cc4)cs2)C3c2ccc(OC)cc2)cc1` (stereo not given) yielded an Activity [1] of 29.2%, an Activity [2] of 97.9% and an inhibition in vivo at 75 mg/kg [3] of 70%. The Activity [4] was 58% and the “inhibition (INH)” value [5] was 69.56%.
With `COc1cc(/C=C/C(=O)CC(=O)/C=C/c2ccc(O)c(OC)c2)ccc1O` [CURCUMIN] the “inhibition (INH)” value [5] was 86.6%.
`COc1ccc(/C=C/C2=NN(c3nc(-c4ccccc4)cs3)C(c3ccc(OC)cc3)C2)cc1` (stereo not given) showed an Activity [1] of 30.4%, an Activity [2] of 98.3% and an inhibition in vivo at 75 mg/kg [3] of 65%. The Activity [4] was 61.6% and the “inhibition (INH)” value [5] was 76%.
`COc1ccc(/C=C/C2=NN(C(N)=S)C(c3ccc(OC)cc3)C2)cc1` (stereo not given) showed an Activity [1] of 28.7%, an Activity [2] of 98% and an inhibition in vivo at 75 mg/kg [3] of 76%. The Activity [4] was 57.5% and the “inhibition (INH)” value [5] was 84.52%.
Work on `COc1ccc(/C=C2\CCCc3c2nc(N)c(C#N)c3-c2ccc(OC)c(OC)c2)cc1OC` yielded an Activity [1] of 24.9%, an Activity [2] of 84.2% and an Activity [4] of 45.1%. For the same molecule, the “inhibition (INH)” value [5] was 9.73%.
For `COc1ccc(/C=C2\CCCC3C2=NN(C2=NC(=O)/C(=C/c4ccc(OC)c(OC)c4)S2)C3c2ccc(OC)cc2)cc1` (stereo not given), the Activity [1] was 20.4%, the Activity [2] was 75.8% and the Activity [4] was 40%. For the same molecule, the “inhibition (INH)” value [5] was 19.13%.
For `N#Cc1c(N)nc2c(c1-c1ccc(O)cc1)CCC/C2=C\c1ccc(O)cc1`, the Activity [1] was 21.7%, the Activity [2] was 81% and the Activity [4] was 43.4%. For the same molecule, the “inhibition (INH)” value [5] was 8.69%.
Molecule `COc1ccc(/C=C2\CCCC3C2=NN(C2=NC(=O)/C(=C/c4ccc(Cl)cc4)S2)C3c2ccc(OC)cc2)cc1` (stereo not given) has an Activity [1] of 23.8%, an Activity [2] of 84% and an Activity [4] of 46%. For the same molecule, the “inhibition (INH)” value [5] was 25.73%.
For `COc1ccc(/C=C2\CCC3C2=NN(c2nc(-c4ccc(Cl)cc4)cs2)C3c2ccc(OC)cc2)cc1` (stereo not given), the Activity [1] was 25%, the Activity [2] was 93.5% and the Activity [4] was 47.1%. The “inhibition (INH)” value [5] was 27.47%.
`CCN1C/C(=C\c2ccc(OC)cc2)C2=NN(c3nc(-c4ccccc4)cs3)C(c3ccc(OC)cc3)C2C1` (stereo not given) showed an Activity [1] of 27.8%, an Activity [2] of 95.4% and an Activity [4] of 50.2%. For the same molecule, the “inhibition (INH)” value [5] was 60.52%.
With `COc1ccc(/C=C2\CCCC3C2=NN(C2=NC(=O)/C(=C/c4ccc(Br)cc4)S2)C3c2ccc(OC)cc2)cc1` (stereo not given) the Activity [1] was 22%, the Activity [2] was 81.6% and the Activity [4] was 43.8%. For the same molecule, the “inhibition (INH)” value [5] was 5.21%.
In the case of `COc1cc(/C=C2\CCCc3c2nc(N)c(C#N)c3-c2ccc(O)c(OC)c2)ccc1O`, the Activity [1] was 60.2%, the Activity [2] was 99.7% and the inhibition in vivo at 75 mg/kg [3] was 80%. The Activity [4] was 84% and the “inhibition (INH)” value [5] was 46.6%.
